In brackets after ≈: the same amount, converted by molar mass.
Columns and labels:
[1] = system: Enterococcus faecium; assay: Bactericidal activity against vancomycin-resistant Enterococcus faecium ATCC 700221 planktonic cells after 24 hrs by calgary biofilm device method; assay type: organism-based
How it was run: (§1)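 Biofilms grown 24 h at 37 °C on Calgary device pegs from mid-log culture diluted 1,000-fold in TSB + 0.5% glucose; washed pegs challenged 24 h at 37 °C with 2-fold serial dilutions. Challenge medium subcultured into fresh TSBG overnight; MBC = concentration without visible turbidity; at least three independent experiments.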

[2] = system: Staphylococcus epidermidis; assay: Induction of biofilm eradication of methicillin-resistant Staphylococcus epidermidis ATCC 35984 after 24 hrs by calgary biofilm device method; assay type: functional
How it was run: (§2)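 Calgary device: biofilms established 24 h at 37 °C from mid-log culture diluted 1,000-fold in TSBG (0.5% glucose), washed, exposed 24 h to 2-fold serial dilutions, then peg lid moved to fresh TSBG for 24 h recovery. MBEC = lowest concentration giving no turbidity; at least three independent experiments.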

[3] = system: Staphylococcus epidermidis; assay: Bactericidal activity against methicillin-resistant Staphylococcus epidermidis ATCC 35984 planktonic cells after 24 hrs by calgary biofilm device method; assay type: organism-based; how it was run: as §1
[4] = system: Staphylococcus aureus; assay: Bactericidal activity against methicillin-resistant Staphylococcus aureus 2 planktonic cells after 24 hrs by calgary biofilm device method; assay type: organism-based; how it was run: as §1
[5] = system: Staphylococcus aureus; assay: Induction of biofilm eradication of methicillin-resistant Staphylococcus aureus 2 after 24 hrs by calgary biofilm device method; assay type: functional; how it was run: as §2
[6] = system: Enterococcus faecium; assay: Induction of biofilm eradication of vancomycin-resistant Enterococcus faecium ATCC 700221 after 24 hrs by calgary biofilm device method; assay type: functional; how it was run: as §2
[7] = system: Mycobacterium tuberculosis; assay: Antibacterial activity against Mycobacterium tuberculosis H37Ra ATCC 25177 after 7 days; assay type: functional; settings: H37Ra ATCC 25177, 168 h
How it was run: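 M. tuberculosis H37Ra grown two weeks in Middlebrook 7H9, diluted to OD600 0.01; two-fold serial dilutions 0.024–50 µM (streptomycin positive control, 0.16–340 µM); final DMSO 0.5%. Incubated 7 days at 37 °C; MIC = lowest concentration with no growth, OD600 recorded; three independent experiments.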

[8] = system: Enterococcus faecium; assay: Antibacterial activity against vancomycin-resistant Enterococcus faecium ATCC 700221 after 16 to 18 hrs by broth microdilution method; assay type: functional
How it was run: (§3)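 CLSI broth microdilution in Lysogeny Broth, eleven two-fold dilutions spanning 0.10–100 µM; ~10^5 cells per well from log-phase culture; DMSO vehicle (top 1% v/v). MIC = lowest concentration preventing growth after 16–18 h at 37 °C, supported by OD600; three independent experiments.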

[9] = system: HeLa; assay: Cytotoxicity against human HeLa cells after 24 hrs by LDH release assy; assay type: cell-based
How it was run: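 HeLa cells in DMEM with 10% FBS at 37 °C, 5% CO2, dosed at 70-80% confluence with compound diluted in medium at 25, 50 and 100 µM for 24 h. Supernatant mixed with LDH reaction mixture, 30 min at room temperature, stopped, A490 read. Triton X-100 (2% v/v) as maximal-release control, medium only as no-death control, DMSO as vehicle. Three independent experiments.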

[10] = system: Staphylococcus epidermidis; assay: Antibacterial activity against methicillin-resistant Staphylococcus epidermidis ATCC 35984 after 16 to 18 hrs by broth microdilution method; assay type: functional
[11] = system: Staphylococcus aureus; assay: Bactericidal activity against methicillin-resistant Staphylococcus aureus BAA-1707 planktonic cells after 24 hrs by calgary biofilm device method; assay type: organism-based; how it was run: as §1
[12] = Half life in human serum by LC-MS analysis; assay type: ADME, cell-free
How it was run: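 Human serum pre-warmed to 37 °C, spiked with prodrug from 10 mM DMSO stock plus internal standard, vortexed, then held 1 to 60 min. At each time point, acetonitrile with 0.5% formic acid was added to precipitate proteins. Released active HP was quantified as its ratio to internal standard against standard curves.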

[13] = Hemolytic activity in human RBC at 200 uM after 1 hr relative to control; assay type: ADME, cell-based, Erythrocyte; settings: red blood cells (erythrocytes), read-out: Activity
How it was run: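 Human RBCs drawn fresh into EDTA were washed three times in Tris-buffered saline (0.01 M Tris, 0.155 M NaCl, pH 7.2). 2% hRBC suspension was added to compound from DMSO stock, final 200 µM, for 1 h at 37 °C, then centrifuged and supernatant OD405 read. Scaled between DMSO (0%) and Triton X (100%). Three independent experiments.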

[14] = system: Staphylococcus aureus; assay: Induction of biofilm eradication of methicillin-resistant Staphylococcus aureus BAA-1707 after 24 hrs by calgary biofilm device method; assay type: functional; how it was run: as §2
[15] = system: Staphylococcus aureus; assay: Antibacterial activity against methicillin-resistant Staphylococcus aureus BAA-1707 after 16 to 18 hrs by broth microdilution method; assay type: functional; how it was run: as §3
[16] = system: Staphylococcus aureus; assay: Antibacterial activity against methicillin-resistant Staphylococcus aureus 2 after 16 to 18 hrs by broth microdilution method; assay type: functional; how it was run: as §3

| SMILES | MBC [3] | MBC [4] | MIC [8] | IC50 [9] | MIC [10] | hemolysis at 1 h, 200 µM [13] | MIC [15] | further results |
| --- | --- | --- | --- | --- | --- | --- | --- | --- |
| CC(=O)N[C@@H](CS)C(=O)O [ACETYLCYSTEINE] | > 2000 µM | > 2000 µM |  |  |  |  |  | MBC [1]: > 2000 µM; MBEC [2]: >2000 µM; MBEC [5]: >2000 µM; MBEC [6]: >2000 µM |
| CCc1ccc2nc3c(O)ccc(Br)c3nc2c1 |  |  | 12.5 µM (≈ 3.79 µg/mL) | > 100 µM | 9.38 µM (≈ 2.84 µg/mL) |  |  | MIC [7]: 25 µM (≈ 7.58 µg/mL) |
| CN[C@@H]1[C@H](O[C@H]2[C@H](O[C@H]3[C@H](O)[C@@H](O)[C@H](N=C(N)N)[C@@H](O)[C@@H]3N=C(N)N)O[C@@H](C)[C@]2(O)C=O)O[C@@H](CO)[C@H](O)[C@H]1O [STREPTOMYCIN] |  |  |  |  |  |  |  | MIC [7]: 1.32 µM (≈ 0.768 µg/mL) |
| COCCOCCOCC(=O)Oc1c(Br)cc(Br)c2nc3ccccc3nc12 | 9.38 µM (≈ 4.82 µg/mL) |  | 3.13 µM (≈ 1.61 µg/mL) | > 100 µM |  | 1.2% |  | MBC [11]: 18.8 µM (≈ 9.67 µg/mL); MBC [1]: 6.25 µM (≈ 3.21 µg/mL); MBEC [2]: 37.5 µM; half-life [12]: < 1 min; MBEC [14]: 75 µM |
| NC(=O)c1cnccn1 [PYRAZINAMIDE] |  | > 2000 µM |  |  |  |  |  | MBEC [5]: >2000 µM |
| CCCc1ccc2nc3c(O)c(Br)cc(Br)c3nc2c1 | 25 µM (≈ 9.9 µg/mL) |  | 3.13 µM (≈ 1.24 µg/mL) | > 50 µM | 0.15 µM (≈ 0.0594 µg/mL) | 2.1% | 0.1 µM (≈ 0.0396 µg/mL) | MBC [1]: 25 µM (≈ 9.9 µg/mL); MBEC [14]: 75 µM |
| Cc1cc2nc3c(O)c(Br)cc(Br)c3nc2c(C)c1C | 25 µM (≈ 9.9 µg/mL) |  |  | > 100 µM | 0.1 µM (≈ 0.0396 µg/mL) | 1.3% | 0.59 µM (≈ 0.234 µg/mL) | MBC [11]: 150 µM (≈ 59.4 µg/mL); MBEC [2]: 25 µM; MBEC [14]: 75 µM |
| CCOc1ccc2nc3c(O)c(Br)cc(Br)c3nc2c1 |  |  | > 100 µM |  | 18.8 µM (≈ 7.48 µg/mL) |  | > 100 µM |  |
| c1ccc(CN(CCN(Cc2ccccn2)Cc2ccccn2)Cc2ccccn2)nc1 |  |  |  |  |  | ≤ 1% | 50 µM (≈ 21.2 µg/mL) | MBC [11]: 250 µM (≈ 106 µg/mL); MBC [1]: 188 µM (≈ 79.8 µg/mL); MBEC [14]: >2000 µM; MBEC [6]: >2000 µM |
| C[C@H]1c2cccc(O)c2C(=O)C2=C(O)[C@]3(O)C(=O)C(C(N)=O)=C(O)[C@@H](N(C)C)[C@@H]3[C@@H](O)[C@@H]21.O [DOXYCYCLINE] |  | 2 µM |  |  |  |  |  | MBEC [5]: 46.9 µM |
| OC[C@H]1O[C@@H](Oc2c(Br)cc(Br)c3nc4ccccc4nc23)[C@H](O)[C@@H](O)[C@@H]1O |  |  | > 100 µM |  | > 100 µM | ≤ 1% | > 100 µM | half-life [12]: > 260 min |
| COCCOCCOCCOC(=O)OCOc1c(Br)cc(Br)c2nc3ccccc3nc12 |  |  | > 100 µM |  | > 100 µM | 1.4% | > 100 µM | half-life [12]: 15.8 min |
| Oc1ccc(Br)c2nc3cc(Cl)ccc3nc12 |  |  | 25 µM (≈ 7.74 µg/mL) | > 100 µM | 18.8 µM (≈ 5.82 µg/mL) |  |  | MIC [7]: 6.25 µM (≈ 1.93 µg/mL) |
| CCCCCCCCCC(=O)N[C@@H](Cc1c[nH]c2ccccc12)C(=O)N[C@H](CC(N)=O)C(=O)N[C@@H](CC(=O)O)C(=O)N[C@@H]1C(=O)NCC(=O)N[C@@H](CCCN)C(=O)N[C@@H](CC(=O)O)C(=O)N[C@H](C)C(=O)N[C@@H](CC(=O)O)C(=O)NCC(=O)N[C@H](CO)C(=O)N[C@@H]([C@H](C)CC(=O)O)C(=O)N[C@@H](CC(=O)c2ccccc2N)C(=O)O[C@@H]1C [DAPTOMYCIN] |  | 62.5 µM (≈ 101 µg/mL) |  |  |  |  |  | MBC [11]: 125 µM (≈ 203 µg/mL) |
| CO[C@H]1/C=C/O[C@@]2(C)Oc3c(C)c(O)c4c(O)c(c(/C=N/N5CCN(C)CC5)c(O)c4c3C2=O)NC(=O)/C(C)=C\C=C\[C@H](C)[C@H](O)[C@@H](C)[C@@H](O)[C@@H](C)[C@H](OC(C)=O)[C@@H]1C [RIFAMPIN] | 3 µM (≈ 2.47 µg/mL) | 2 µM (≈ 1.65 µg/mL) |  |  | 0.1 µM (≈ 0.0823 µg/mL) |  |  | MBEC [2]: 15.6 µM; MIC [16]: 0.1 µM (≈ 0.0823 µg/mL); MBEC [5]: 46.9 µM |
